What all share (assay type): functional
For assay [1], the system named is Radical scavenging activity. The assay is described as follows: Antioxidant activity assessed as DPPH free radical scavenging activity at 0.6 ug/mL after 20 min by UV-Vis spectrophotometric analysis. An outline of the steps:
(§1)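 DPPH radical scavenging: samples held at room temperature for 20 min in the dark, then absorbance read at 517 nm. Control was DMSO without compound; methanol used for baseline correction. Percent scavenging calculated from absorbance relative to control.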

The subject of assay [2] is Radical scavenging activity. Put plainly: Antioxidant activity assessed as DPPH free radical scavenging activity at 2 ug/mL after 20 min by UV-Vis spectrophotometric analysis. Summed up: as §1
Assay [3] relates to Radical scavenging activity. Put plainly: Antioxidant activity assessed as DPPH free radical scavenging activity at 1 ug/mL after 20 min by UV-Vis spectrophotometric analysis. Summed up:
as §1
In general terms: DPPH is a stable violet radical that fades when it is reduced.

Assay [4] relates to Radical scavenging activity. The assay is described as follows: Antioxidant activity assessed as DPPH free radical scavenging activity at 0.1 ug/mL after 20 min by UV-Vis spectrophotometric analysis. An outline of the steps: as §1
For assay [5], the system named is Radical scavenging activity. The assay is described as follows: Antioxidant activity assessed as DPPH free radical scavenging activity at 0.4 ug/mL after 20 min by UV-Vis spectrophotometric analysis. An outline of the steps: as §1
Assay [6] deals with Radical scavenging activity. The assay is described as follows: Antioxidant activity assessed as DPPH free radical scavenging activity at 0.8 ug/mL after 20 min by UV-Vis spectrophotometric analysis. Summed up:
as §1

For assay [7], the system named is Radical scavenging activity. Put plainly: Antioxidant activity assessed as DPPH free radical scavenging activity at 0.2 ug/mL after 20 min by UV-Vis spectrophotometric analysis. An outline of the steps:
as §1

For assay [8], the system named is Radical scavenging activity. Put plainly: Antioxidant activity assessed as DPPH free radical scavenging activity at 3 ug/mL after 20 min by UV-Vis spectrophotometric analysis. An outline of the steps: as §1
Assay [9] concerns Radical scavenging activity. Put plainly: Antioxidant activity assessed as DPPH free radical scavenging activity at 4 ug/mL after 20 min by UV-Vis spectrophotometric analysis. Summed up:
as §1

Assay [10] has as its system Radical scavenging activity. The assay is described as follows: Antioxidant activity assessed as DPPH free radical scavenging activity after 20 min by UV-Vis spectrophotometric analysis. Details: concentration or dose not given beside the values. An outline of the steps:
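DPPH radical scavenging: samples were held at room temperature for 20 min in the dark, and absorbance was read at 517 nm. The control contained DMSO without compound, and methanol was used for baseline correction. Scavenging percentage was calculated from the absorbances.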

Converted amounts (≈) assume the structure as drawn.

The term IC50 denotes the midpoint of a concentration-inhibition curve.

In the case of `O=C(O)c1cc(O)c(O)c(O)c1` [GALLIC ACID], the Activity in assay [1] was determined as 28%; in assay [2] it was 73.6%; in assay [3], 41%; in assay [4], 13.9%; in assay [5], 21.4%; in assay [6], 34.4%. For the same molecule, the Activity in assay [7] came out at 15.8%; in [8] it was 88.9%; in assay [9] it was 89.9%; in [10] it was 21.4%. For the same molecule, the half-inhibitory concentration (IC50) in assay [10] stood at 1.28 µg/mL (≈ 7.52 µM).

For the origin of these results see ChEMBL document CHEMBL3045565, “Microwave synthesis, characterization and bio-efficacy evaluation of novel chalcone based 6-carbethoxy-2-cyclohexen-1-one and 2H-indazol-3-ol derivatives” (Eur J Med Chem, 2013).
